Shown are actives, neighbours in structure and some others; about 2.9% of the full set was active somewhere.
HCV NS3 hel inh: inhibitors of HCV NS3 helicase, primary screen, biochemical, Cy5 molecular beacon fluorescence; inhibition, % at 10.9 µM; actives 0.56% (n = 290,000); NS3 helicase DNA unwinding; Hepatitis C virus NS3 helicase; AID 1800, 2009;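 active = inhibition above the mean of all tested compounds plus 3 SD, set per campaign, cut at about 35% in these data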;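 also: 0% = DMSO wells and 100% = thioflavine S control wells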
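Assay system – hepatitis C virus NS3 helicase domain fragment enzyme · Buffer or medium – MOPS pH 6.5, MgCl2, DTT, Tween20, BSA · Reagent – Cy5/quencher beacon DNA duplex and ATP to start · Compound – single 10.9 µM dose · Timing – 1 h at 25 °C · Technique – Cy5 beacon fluorescence read at start and 1 h · Measure – % inhibition of unwinding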
PRMT1 inh: PRMT1 methyltransferase inhibitors, primary screen, biochemical, fluorescence polarization. recombinant PRMT1, activity-based probe fluorescence polarization. actives 1.3% (n = 370,000). inhibition, % at 2.79 µM. Protein arginine N-methyltransferase 1 (Homo sapiens), Q99873;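 active = inhibition above about 21% made by adding two undisclosed values, limit read from the data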
A3A deaminase: APOBEC3A ssDNA deaminase inhibitors, primary screen, selectivity assay for APOBEC3G inhibitor project, biochemical, FAM/TAMRA oligo cleavage fluorescence. DNA dC->dU-editing enzyme APOBEC-3A (Homo sapiens), P31941. recombinant A3A, FAM/TAMRA ssDNA deamination fluorescence. inhibition, % at 20 µM. actives 0.41% (n = 330,000);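 active = at least 40% inhibition at 20 µM here, with at most 30% in a related deaminase screen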;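 also: plate controls were A3A with DMSO for no effect and wells lacking A3A enzyme for full effect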
ABHD5-PLIN5 inh: ABHD5-PLIN5 interaction inhibitors, primary screen, cell lysate, split luciferase complementation, luminescence. Perilipin-5 (Homo sapiens) + 1-acylglycerol-3-phosphate O-acyltransferase ABHD5 (Homo …. Split G. princeps luciferase complementation, 4 h. inhibition, % at 4 µM. actives 0.78% (n = 360,000). AID 602281, 2012;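 active = inhibition above the mean inhibition across every tested compound plus 3 SD, cut at about 22% in these data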;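 also: 0% = DMSO only wells and the 100% control is not disclosed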
Target sequence (Q00G26 whole entry, looked up): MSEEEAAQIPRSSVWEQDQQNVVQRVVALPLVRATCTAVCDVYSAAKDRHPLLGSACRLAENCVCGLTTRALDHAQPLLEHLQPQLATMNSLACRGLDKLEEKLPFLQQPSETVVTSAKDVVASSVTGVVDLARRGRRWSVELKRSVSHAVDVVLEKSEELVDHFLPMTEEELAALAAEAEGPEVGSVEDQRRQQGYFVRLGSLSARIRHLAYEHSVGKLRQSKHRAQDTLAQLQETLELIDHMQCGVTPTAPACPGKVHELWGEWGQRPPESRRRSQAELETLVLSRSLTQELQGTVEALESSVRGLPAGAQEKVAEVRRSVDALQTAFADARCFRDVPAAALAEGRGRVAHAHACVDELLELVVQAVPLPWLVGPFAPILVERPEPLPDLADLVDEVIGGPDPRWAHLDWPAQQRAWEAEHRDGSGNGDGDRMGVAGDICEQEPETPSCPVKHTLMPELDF
Target sequence (Q8WTS1 whole entry, looked up): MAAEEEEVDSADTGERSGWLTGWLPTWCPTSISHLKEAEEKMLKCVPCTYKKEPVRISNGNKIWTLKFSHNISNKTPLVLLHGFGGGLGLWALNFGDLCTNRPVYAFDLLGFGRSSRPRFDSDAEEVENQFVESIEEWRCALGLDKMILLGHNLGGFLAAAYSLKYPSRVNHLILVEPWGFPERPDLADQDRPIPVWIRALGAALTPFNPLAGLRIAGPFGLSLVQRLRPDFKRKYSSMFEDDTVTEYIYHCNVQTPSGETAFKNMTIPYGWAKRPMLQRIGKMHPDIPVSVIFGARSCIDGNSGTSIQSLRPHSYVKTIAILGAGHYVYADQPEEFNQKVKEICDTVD
core dimer inh: inhibitors of HCV core protein dimerization, primary screen, biochemical, TR-FRET, high-throughput | TR-FRET GST/Flag-core106 dimerization, 1536-well | inhibition, % at 5 µM | actives 0.33% (n = 300,000) | AID 1899, 2009;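 active = inhibition above the mean of all tested compounds plus 3 SD, set per screening campaign, cut at about 45% in these data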
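Material: Tagged HCV core106 pair (GST and Flag) | Amount: GST-core106 13.5 nM, Flag-core106 17 nM | Medium: KF-containing HEPES buffer, pH 7.45, DTT, CHAPS, BSA | Reagent: Eu donor and XL665 acceptor anti-tag antibodies | Schedule: 4 h at 22.5 °C | Technique: Time-resolved FRET, ex 340 nm, em 617 and 671 nm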
APOBEC3G inh: APOBEC3G DNA deaminase inhibitors, primary screen, biochemical, fluorescence, single-stranded DNA substrate, uHTS. recombinant A3G, ssDNA deamination FAM/TAMRA fluorescence. inhibition, % at 20 µM. actives 0.28% (n = 330,000);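 active = inhibition of at least 40% at 20 µM, with no more than 30% in the related APOBEC3A deaminase screen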;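 also: plate controls were DMSO wells with A3G for no effect and wells lacking A3G enzyme for full effect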
The depositor's hits bear a star.

Screening C=CCNC(=O)/C(C#N)=C/c1ccccc1Cl returned HCV NS3 hel inh 14, PRMT1 inh 2, A3A deaminase -4, ABHD5-PLIN5 inh 6, core dimer inh 1 and APOBEC3G inh -8.
`COc1ccccc1N(O)C1CC(=O)N(c2ccc(F)cc2)C1=O` (stereo not drawn) gave HCV NS3 hel inh 17, PRMT1 inh 31*, A3A deaminase -2, ABHD5-PLIN5 inh -2, core dimer inh -1 and APOBEC3G inh 1.
For COc1ccc(C=CC(=O)c2ccc([N+](=O)[O-])cc2)cc1 the results were PRMT1 inh 0 and ABHD5-PLIN5 inh 16.
Screening COc1ccc(N)cc1-n1c(C)ccc1C returned HCV NS3 hel inh -2, PRMT1 inh 27*, A3A deaminase -1, ABHD5-PLIN5 inh 4, core dimer inh -3 and APOBEC3G inh -6.
`Cc1nc2sc(C(c3ccco3)N3CCN(C(c4ccccc4)c4ccccc4)CC3)c(O)n2n1` (stereo not drawn) gave HCV NS3 hel inh 28, PRMT1 inh 24*, A3A deaminase -1, ABHD5-PLIN5 inh 7, core dimer inh -6 and APOBEC3G inh -3.
Screening CCOC(=O)/C=C(\C)Sc1cc(O)c2ccccc2c1O returned HCV NS3 hel inh 12, PRMT1 inh 84* and ABHD5-PLIN5 inh -37.
Screening O=C1c2cccc3c(O)ccc(c23)C(=O)N1c1ccc(Cl)cc1 returned HCV NS3 hel inh 35, PRMT1 inh 174*, A3A deaminase -78, ABHD5-PLIN5 inh 0, core dimer inh -3 and APOBEC3G inh -116.
O=c1[nH]c(CN2CCc3ccccc32)nc2scc(-c3cccs3)c12 was read as HCV NS3 hel inh 17, PRMT1 inh 10, A3A deaminase 2, ABHD5-PLIN5 inh 0, core dimer inh 48* and APOBEC3G inh 11.
Screening O=S1(=O)N[C@@H](Cc2ccccc2)COc2cc(N3CC[C@H](O)C3)ccc21 returned PRMT1 inh 0 and ABHD5-PLIN5 inh 8.
For O=C(O[C@@H]1OC2COC(=O)c3cc(O)c(O)c(O)c3-c3c(cc(O)c(O)c3O)C(=O)O[C@@H]([C@H]1O)[C@@H]2O)c1cc(O)c(O)c(O)c1 the results were HCV NS3 hel inh 25, ABHD5-PLIN5 inh 28* and core dimer inh -33.
For CCCCNC(=O)C1(C)CCN1C(=O)c1oc2ccccc2c1C (stereo not drawn) the results were PRMT1 inh -4 and ABHD5-PLIN5 inh 2.
For Oc1ccccc1CNc1ccc(OC(F)(F)F)cc1 the results were HCV NS3 hel inh -6, PRMT1 inh 1, A3A deaminase -2, ABHD5-PLIN5 inh -10, core dimer inh 1 and APOBEC3G inh -4.
`COc1ccc(/C=N\NS(=O)(=O)c2ccc(Cl)cc2)cc1COc1ccccc1[N+](=O)[O-]` gave HCV NS3 hel inh 1, PRMT1 inh 1, A3A deaminase -2, ABHD5-PLIN5 inh -2, core dimer inh 47* and APOBEC3G inh -1.
COc1cc(/C=C/C(=O)c2ccc(NS(=O)(=O)c3ccc(C)cc3)cc2)ccc1OC(F)F was read as HCV NS3 hel inh -14, PRMT1 inh -1, A3A deaminase -3, ABHD5-PLIN5 inh 22*, core dimer inh 8 and APOBEC3G inh -8.
`c1coc(-c2nc3c4ccccc4ccn3c2Cc2ccsc2)c1` gave PRMT1 inh 32*.
For S=c1[nH]nc(-c2ccc(Cl)cc2)n1-c1ccc(Cl)cc1 the results were HCV NS3 hel inh -4, PRMT1 inh 12, A3A deaminase 0, ABHD5-PLIN5 inh -10, core dimer inh 5 and APOBEC3G inh 4.
Screening O=C1N[C@@H](Cc2cn(S(=O)(=O)c3c(F)c(F)c(F)c(F)c3F)c3ccccc23)C(=O)N[C@H]1Cc1ccccc1 returned A3A deaminase -2, core dimer inh 49* and APOBEC3G inh -4.
NC(=O)CSc1nnc(-c2cccs2)n1Cc1ccco1 was read as HCV NS3 hel inh 1, PRMT1 inh 2, A3A deaminase -3, ABHD5-PLIN5 inh 1, core dimer inh 3 and APOBEC3G inh -8.
`Cc1nc2sc(C(c3ccco3)N3CCN(c4ccccc4)CC3)c(O)n2n1` (stereo not drawn) gave HCV NS3 hel inh 2, PRMT1 inh 7, A3A deaminase -3, ABHD5-PLIN5 inh 2, core dimer inh 5 and APOBEC3G inh -3.
OCC1OC(n2cnc3c(=S)nc[nH]c32)CC1O (stereo not drawn) was read as PRMT1 inh 21* and ABHD5-PLIN5 inh 2.
COc1cc(/C=C/C(=O)O)ccc1OS(=O)(=O)c1ccc(C)cc1 was read as HCV NS3 hel inh 8, PRMT1 inh -3, A3A deaminase -1, ABHD5-PLIN5 inh -3, core dimer inh 2 and APOBEC3G inh -4.
Screening C[C@@H](c1ccccc1)N1C[C@H](COCc2ccccc2)Oc2cc(N3CC[C@@H](O)C3)ccc2S1(=O)=O returned PRMT1 inh -5 and ABHD5-PLIN5 inh 4.
For c1ccc(-n2ncc3c2ncn2nc(-c4ccco4)nc32)cc1 the results were HCV NS3 hel inh 3, PRMT1 inh 15, A3A deaminase 8, ABHD5-PLIN5 inh 4, core dimer inh 52* and APOBEC3G inh 20.
Screening O=C(O)CCC(=O)c1ccc2c(c1)OCCO2 returned HCV NS3 hel inh 0, PRMT1 inh 0, A3A deaminase 0, ABHD5-PLIN5 inh 1, core dimer inh -6 and APOBEC3G inh -5.
For O=C(NNc1nc2ccccc2s1)Nc1ccc(Cl)c(Cl)c1 the results were HCV NS3 hel inh 3, PRMT1 inh 23*, A3A deaminase 0, ABHD5-PLIN5 inh -13, core dimer inh -6 and APOBEC3G inh -4.
`CCCNC(=O)c1cc(C2CCCN(C(=O)c3ccccc3)C2)on1` (stereo not drawn) gave PRMT1 inh 7 and ABHD5-PLIN5 inh 3.
For C[C@@H]1CC=C[C@H]2[C@H]1C(=O)N(Cc1ccccc1)[C@H]2c1ccoc1 the results were PRMT1 inh 0, A3A deaminase 4, ABHD5-PLIN5 inh 0, core dimer inh 1 and APOBEC3G inh -6.
C#CCOCCOCCOCCNc1nc(N2CCN(C(=O)CCCCCCCCCCNC(=O)[C@H](CCCCN)n3cc(CCO)nn3)CC2)nc(N2CCN(C(=O)CCCCCCCCCCNC(=O)[C@H](CCCN=C(N)N)n3cc(C[C@@H](C)CC)nn3)CC2)n1 was read as A3A deaminase -2, ABHD5-PLIN5 inh 50*, core dimer inh 5 and APOBEC3G inh -5.

High-throughput results as filed in PubChem BioAssay.
